# Data taken from ChEMBL document CHEMBL5058577, “EUbOPEN Chemogenomics Library 2 (Multiplex)” (2022).
# Test system: U2OS
# Assay: Multiplex assay against U2OS
# Assay type: toxicity, cell-based
# Conditions: human
# Procedure, shortened: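 Four dyes were applied at seeding to live cells: Hoechst33342, BioTracker Green Microtubule Cytoskeleton Dye, MitoTracker Red and Annexin V Alexa Fluor 680. Imaging after compound addition used a CQ1 microscope at 37°C and 5% CO2. CellPathfinder machine-learning gating then sorted cells into Hoechst high-intensity objects or normal cells, normal cells into healthy, pyknosed or fragmented nuclei, and pyknosed cells into mitotic or apoptotic, with tubulin, mitochondrial-mass and membrane-permeability phenotypes given as per cents of healthy-nucleus cells.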
# [1] = 12 h, 1 µM, compound concentration 1 uM, replicate 1
# [2] = 12 h, 1 µM, compound concentration 1 uM, replicate 2
# [3] = 12 h, 10 µM, compound concentration 10 uM, replicate 1
# [4] = 12 h, 10 µM, compound concentration 10 uM, replicate 2
# [5] = 24 h, 1 µM, compound concentration 1 uM, replicate 1
# [6] = 24 h, 1 µM, compound concentration 1 uM, replicate 2
# [7] = 24 h, 10 µM, compound concentration 10 uM, replicate 1
# [8] = 24 h, 10 µM, compound concentration 10 uM, replicate 2
# [9] = 48 h, 1 µM, compound concentration 1 uM, replicate 1
# [10] = 48 h, 1 µM, compound concentration 1 uM, replicate 2
# [11] = 48 h, 10 µM, compound concentration 10 uM, replicate 1
# [12] = 48 h, 10 µM, compound concentration 10 uM, replicate 2
compound,measurement,setting,value
CSCC[C@H](NC=O)C(=O)N[C@@H](CC(C)C)C(=O)N[C@@H](Cc1ccccc1)C(=O)O,Population Apoptotic (%),[1],73%
same,Population Fragmented Nuclei (%),[1],29%
same,Population Mitochondria Different-Phenotype (%),[1],4%
same,Population Mitotic Cells (%),[1],26%
same,Total Cell Count,[1],254
same,Population Apoptotic (%),[2],100%
same,Population Fragmented Nuclei (%),[2],17%
same,Population Healthy Nuclei (%),[2],75%
same,Population Mitochondria Different-Phenotype (%),[2],3%
same,Population Mitotic Cells (%),[2],0%
same,Total Cell Count,[2],135
same,Population Apoptotic (%),[3],69%
same,Population Fragmented Nuclei (%),[3],23%
same,Population Healthy Nuclei (%),[3],70%
same,Population Mitochondria Different-Phenotype (%),[3],1%
same,Population Mitotic Cells (%),[3],30%
same,Total Cell Count,[3],202
same,Population Apoptotic (%),[4],90%
same,Population Fragmented Nuclei (%),[4],16%
same,Population Healthy Nuclei (%),[4],74%
same,Population Membrane Permeable-Phenotype (%),[4],4%
same,Population Mitochondria Different-Phenotype (%),[4],2%
same,Total Cell Count,[4],123
same,Population Apoptotic (%),[5],91%
same,Population Fragmented Nuclei (%),[5],24%
same,Population Mitochondria Different-Phenotype (%),[5],3%
same,Population Mitotic Cells (%),[5],8%
same,Total Cell Count,[5],288
same,Population Apoptotic (%),[6],90%
same,Population Fragmented Nuclei (%),[6],17%
same,Population Healthy Nuclei (%),[6],75%
same,Population Mitochondria Different-Phenotype (%),[6],0%
same,Total Cell Count,[6],147
same,Population Apoptotic (%),[7],76%
same,Population Fragmented Nuclei (%),[7],23%
same,Population Healthy Nuclei (%),[7],68%
same,Population Mitochondria Different-Phenotype (%),[7],1%
same,Population Mitotic Cells (%),[7],23%
same,Total Cell Count,[7],247
same,Population Apoptotic (%),[8],100%
same,Population Fragmented Nuclei (%),[8],19%
same,Population Healthy Nuclei (%),[8],70%
same,Population Membrane Permeable-Phenotype (%),[8],8%
same,Population Mitochondria Different-Phenotype (%),[8],2%
same,Population Mitotic Cells (%),[8],0%
same,Total Cell Count,[8],147
same,Population Fragmented Nuclei (%),[9],16%
same,Population Healthy Nuclei (%),[9],75%
same,Population Membrane Permeable-Phenotype (%),[9],4%
same,Population Mitochondria Different-Phenotype (%),[9],3%
same,Population Mitotic Cells (%),[9],15%
same,Total Cell Count,[9],411
same,Population Fragmented Nuclei (%),[10],18%
same,Population Healthy Nuclei (%),[10],68%
same,Population Mitochondria Different-Phenotype (%),[10],1%
same,Population Mitotic Cells (%),[10],3%
same,Total Cell Count,[10],202
same,Population Apoptotic (%),[11],90%
same,Population Fragmented Nuclei (%),[11],20%
same,Population Healthy Nuclei (%),[11],70%
same,Population Membrane Permeable-Phenotype (%),[11],4%
same,Population Mitochondria Different-Phenotype (%),[11],2%
same,Population Mitotic Cells (%),[11],9%
same,Total Cell Count,[11],362
same,Population Apoptotic (%),[12],100%
same,Population Fragmented Nuclei (%),[12],53%
same,Population Healthy Nuclei (%),[12],25%
same,Population Membrane Permeable-Phenotype (%),[12],80%
same,Population Mitochondria Different-Phenotype (%),[12],50%
same,Population Mitotic Cells (%),[12],0%
same,Total Cell Count,[12],41
CCOc1c2c(c(OCC)c3ncccc13)CN(c1ccc(CS(=O)(=O)NC(=O)Cc3ccccc3OC)cc1C)C2=O,Population Apoptotic (%),[1],64%
same,Population Fragmented Nuclei (%),[1],22%
same,Population Healthy Nuclei (%),[1],70%
same,Population Hoechst High Intensity Objects (%),[1],2%
same,Population Membrane Permeable-Phenotype (%),[1],7%
same,Population Mitochondria Different-Phenotype (%),[1],3%
same,Population Mitotic Cells (%),[1],35%
same,Population Normal (%),[1],97%
same,Population Pyknosed Nuclei (%),[1],7%
same,Population Tubulin-Different-Phenotype (%),[1],2%
same,Total Cell Count,[1],189
same,Population Apoptotic (%),[2],100%
same,Population Fragmented Nuclei (%),[2],13%
same,Population Healthy Nuclei (%),[2],82%
same,Population Hoechst High Intensity Objects (%),[2],1%
same,Population Membrane Permeable-Phenotype (%),[2],9%
same,Population Mitotic Cells (%),[2],0%
same,Population Normal (%),[2],98%
same,Population Pyknosed Nuclei (%),[2],4%
same,Population Tubulin-Different-Phenotype (%),[2],6%
same,Total Cell Count,[2],93
same,Population Apoptotic (%),[3],81%
same,Population Fragmented Nuclei (%),[3],30%
same,Population Healthy Nuclei (%),[3],63%
same,Population Hoechst High Intensity Objects (%),[3],2%
same,Population Membrane Permeable-Phenotype (%),[3],5%
same,Population Mitochondria Different-Phenotype (%),[3],3%
same,Population Mitotic Cells (%),[3],18%
same,Population Normal (%),[3],97%
same,Population Pyknosed Nuclei (%),[3],6%
same,Population Tubulin-Different-Phenotype (%),[3],2%
same,Total Cell Count,[3],248
same,Population Apoptotic (%),[4],80%
same,Population Fragmented Nuclei (%),[4],21%
same,Population Healthy Nuclei (%),[4],75%
same,Population Membrane Permeable-Phenotype (%),[4],8%
same,Population Mitochondria Different-Phenotype (%),[4],6%
same,Population Mitotic Cells (%),[4],20%
same,Population Pyknosed Nuclei (%),[4],3%
same,Population Tubulin-Different-Phenotype (%),[4],3%
same,Total Cell Count,[4],136
same,Population Apoptotic (%),[5],80%
same,Population Fragmented Nuclei (%),[5],21%
same,Population Healthy Nuclei (%),[5],71%
same,Population Hoechst High Intensity Objects (%),[5],3%
same,Population Membrane Permeable-Phenotype (%),[5],4%
same,Population Mitochondria Different-Phenotype (%),[5],0%
same,Population Mitotic Cells (%),[5],20%
same,Population Normal (%),[5],96%
same,Population Pyknosed Nuclei (%),[5],6%
same,Population Tubulin-Different-Phenotype (%),[5],1%
same,Total Cell Count,[5],235
same,Population Apoptotic (%),[6],100%
same,Population Fragmented Nuclei (%),[6],19%
same,Population Healthy Nuclei (%),[6],76%
same,Population Hoechst High Intensity Objects (%),[6],1%
same,Population Membrane Permeable-Phenotype (%),[6],7%
same,Population Mitochondria Different-Phenotype (%),[6],4%
same,Population Mitotic Cells (%),[6],0%
same,Population Normal (%),[6],98%
same,Population Pyknosed Nuclei (%),[6],4%
same,Population Tubulin-Different-Phenotype (%),[6],4%
same,Total Cell Count,[6],125
same,Population Apoptotic (%),[7],76%
same,Population Fragmented Nuclei (%),[7],27%
same,Population Healthy Nuclei (%),[7],61%
same,Population Hoechst High Intensity Objects (%),[7],3%
same,Population Membrane Permeable-Phenotype (%),[7],6%
same,Population Mitochondria Different-Phenotype (%),[7],2%
same,Population Mitotic Cells (%),[7],23%
same,Population Normal (%),[7],96%
same,Population Pyknosed Nuclei (%),[7],10%
same,Population Tubulin-Different-Phenotype (%),[7],1%
same,Total Cell Count,[7],285
same,Population Apoptotic (%),[8],100%
same,Population Fragmented Nuclei (%),[8],17%
same,Population Healthy Nuclei (%),[8],76%
same,Population Hoechst High Intensity Objects (%),[8],0%
same,Population Mitotic Cells (%),[8],0%
same,Population Normal (%),[8],99%
same,Population Pyknosed Nuclei (%),[8],5%
same,Population Tubulin-Different-Phenotype (%),[8],5%
same,Total Cell Count,[8],152
same,Population Apoptotic (%),[9],85%
same,Population Fragmented Nuclei (%),[9],19%
same,Population Healthy Nuclei (%),[9],74%
same,Population Hoechst High Intensity Objects (%),[9],2%
same,Population Membrane Permeable-Phenotype (%),[9],3%
same,Population Mitochondria Different-Phenotype (%),[9],1%
same,Population Mitotic Cells (%),[9],15%
same,Population Normal (%),[9],97%
same,Population Pyknosed Nuclei (%),[9],5%
same,Population Tubulin-Different-Phenotype (%),[9],2%
same,Total Cell Count,[9],344
same,Population Apoptotic (%),[10],100%
same,Population Fragmented Nuclei (%),[10],17%
same,Population Healthy Nuclei (%),[10],79%
same,Population Hoechst High Intensity Objects (%),[10],4%
same,Population Membrane Permeable-Phenotype (%),[10],7%
same,Population Mitochondria Different-Phenotype (%),[10],3%
same,Population Mitotic Cells (%),[10],0%
same,Population Normal (%),[10],95%
same,Population Pyknosed Nuclei (%),[10],2%
same,Population Tubulin-Different-Phenotype (%),[10],5%
same,Total Cell Count,[10],167
same,Population Apoptotic (%),[11],91%
same,Population Fragmented Nuclei (%),[11],19%
same,Population Healthy Nuclei (%),[11],71%
same,Population Hoechst High Intensity Objects (%),[11],2%
same,Population Membrane Permeable-Phenotype (%),[11],5%
same,Population Mitochondria Different-Phenotype (%),[11],1%
same,Population Mitotic Cells (%),[11],8%
same,Population Normal (%),[11],97%
same,Population Pyknosed Nuclei (%),[11],9%
same,Population Tubulin-Different-Phenotype (%),[11],2%
same,Total Cell Count,[11],385
same,Population Apoptotic (%),[12],100%
same,Population Fragmented Nuclei (%),[12],18%
same,Population Healthy Nuclei (%),[12],74%
same,Population Membrane Permeable-Phenotype (%),[12],8%
same,Population Mitochondria Different-Phenotype (%),[12],4%
same,Population Mitotic Cells (%),[12],0%
same,Population Pyknosed Nuclei (%),[12],6%
same,Population Tubulin-Different-Phenotype (%),[12],3%
same,Total Cell Count,[12],236
